High-throughput results: PubChem, Broad Institute
A1 apoptosis 2 – A1 inhibition read as caspase activation; caspase activation, % (concentration not given with the values); AID 2465; MEF A1-2A-BIM cells, caspase-Glo luminescence, 3 h; percent of clofoctol response, DMSO zero; 24,000 tested, under 10 active; in the data active = caspase activation above about 5.9%
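Material: mouse embryonic fibroblasts co-expressing A1 and BIM (A1-2A-BIM), primed for A1 dependence / Quantity: 2500 cells/well / Buffer or medium: RPMI-1640 growth medium with 10% FBS / Doses: 50 nL compound per well, pinned / Schedule: 3 h compound exposure at 37 °C / Signal: Caspase-Glo luminescence (DEVD substrate) / Measure: Caspase-3/7 activation, seen as rise in luminescence signal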
INS-1E rescue – preserves ATP levels in cytokine-treated INS-1E cells | INS-1E cytokine-induced death, ATP luminescence, 48 h; normalised: neutral wells 0, positive control 100 | protection from cytokine-induced ATP loss, % at 10 µM | hit rate 0.1% among 20,000;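 active = mean replicate protection from cytokine-induced ATP loss at least 50% and at least 75% of replicates each reaching 50%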
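Assay system – rat INS-1E insulinoma cell line · Quantity – 8000 cells per well · Buffer or medium – RPMI without phenol red, 5% FBS · Schedule – 48 h co-treatment, 10 min post-lysis read · Technique – luminescent ATP assay (CellTiter-Glo)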
T cruzi HTS – blocks T. cruzi growth inside host cells | intracellular Trypanosoma cruzi in host cells, plate reader | activity score (inhibition), % at 5.01 µM | hit rate 4.9% among 22,000 | AID 651903; in the data active = activity score above about 55%;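 also: parasites and compound incubated about four days before reading; 0% = median of neutral control wells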
An asterisk follows results filed as active; nt = not tested or not shown. Many of the other results were omitted from the sample, so hits are more common in it than they were.

SMILES	A1 apoptosis 2	INS-1E rescue	T cruzi HTS
C[C@@H]1CCCCO[C@@H](CN(C)Cc2ccc(C(=O)O)cc2)[C@H](C)CN([C@H](C)CO)C(=O)c2cc(NS(C)(=O)=O)ccc2O1	0	nt	nt
COc1ccc(S(=O)(=O)Nc2ccc3c(c2)C(=O)N([C@H](C)CO)C[C@@H](C)[C@@H](CN(C)C(=O)Nc2ccc(C(F)(F)F)cc2)O3)cc1	nt	-15	11
C[C@@H]1CN([C@H](C)CO)C(=O)c2cc(NC(=O)Nc3cccc4ccccc34)ccc2O[C@@H]1CN(C)Cc1ccc(Cl)c(Cl)c1	nt	-12	54
Cc1ccc(S(=O)(=O)N(C)C[C@@H]2Oc3ccc(NC(=O)Nc4cccc5ccccc45)cc3CC(=O)N([C@@H](C)CO)C[C@@H]2C)cc1	nt	-15	-6
C[C@@H]1CN([C@H](C)CO)C(=O)c2cccc(NC(=O)Nc3ccc(C(F)(F)F)cc3)c2O[C@H]1CN(C)S(=O)(=O)c1ccccc1	1	-2	5
C[C@H]1CN([C@@H](C)CO)C(=O)c2cc(NS(=O)(=O)c3ccccc3)ccc2O[C@@H]1CN(C)Cc1ccc(Cl)c(Cl)c1	nt	-7	62*
C[C@@H]1CCCCO[C@H](CN(C)C(=O)Nc2ccc(C(F)(F)F)cc2)[C@@H](C)CN([C@@H](C)CO)C(=O)c2cc(NC(=O)Nc3ccc(C(F)(F)F)cc3)ccc2O1	0	nt	nt
C[C@H](CO)N1C[C@H](C)[C@@H](CN(C)Cc2ccc3c(c2)OCO3)Oc2ccc(NC(=O)C3CCCCC3)cc2CC1=O	0	nt	nt
COc1ccc(S(=O)(=O)N(C)C[C@@H]2Oc3c(NC(=O)c4nc5ccccc5s4)cccc3C(=O)N([C@H](C)CO)C[C@H]2C)cc1	0	-37	44
C[C@H]1CN([C@@H](C)CO)C(=O)Cc2cc(NC(=O)Nc3cccc4ccccc34)ccc2O[C@H]1CN(C)Cc1ccc(-c2ccccc2)cc1	nt	-45	4
C[C@H]1CN([C@@H](C)CO)C(=O)Cc2cc(NC(=O)C3CC3)ccc2O[C@@H]1CN(C)Cc1ccc(C(F)(F)F)cc1	0	0	74*
C[C@H]1CN([C@@H](C)CO)C(=O)c2cc(NC(=O)NC3CCCCC3)ccc2O[C@@H]1CN(C)Cc1ccc2c(c1)OCO2	1	-8	-5
C[C@@H]1CN([C@H](C)CO)C(=O)c2cc(NC(=O)Nc3ccccc3)ccc2O[C@@H]1CN(C)S(=O)(=O)c1ccc(F)cc1	nt	6	11
C[C@@H]1CN([C@H](C)CO)C(=O)Cc2cc(NS(=O)(=O)c3ccc(Cl)cc3)ccc2O[C@H]1CN(C)S(=O)(=O)c1ccc(F)cc1	0	10	-6
COc1ccc(S(=O)(=O)Nc2ccc3c(c2)CC(=O)N([C@H](C)CO)C[C@@H](C)[C@@H](CN(C)Cc2ccc(C(=O)Nc4ccccc4N)cc2)O3)cc1	0	-18	50
Cc1cc(C(=O)Nc2cccc3c2O[C@H](CN(C)Cc2ccc(-c4ccccc4)cc2)[C@H](C)CN([C@@H](C)CO)C3=O)n(C)n1	0	-23	-26
C[C@H](CO)N1C[C@H](C)[C@@H](CN(C)Cc2ccc(-c3ccccc3)cc2)OCc2cnnn2CCCC1=O	nt	nt	65*
C[C@@H]1CCCCO[C@@H](CN(C)Cc2ccc(Cl)c(Cl)c2)[C@@H](C)CN([C@H](C)CO)C(=O)c2cc(NC(=O)Nc3ccc4c(c3)OCO4)ccc2O1	0	-21	67*
C[C@@H]1CN([C@H](C)CO)C(=O)c2cc(NC(=O)Cc3cn(C)c4ccccc34)ccc2O[C@@H]1CN(C)C(=O)Nc1ccc(C(F)(F)F)cc1	nt	-18	81*
C[C@@H]1CN([C@H](C)CO)C(=O)Cc2cc(NC(=O)Nc3ccc(C(F)(F)F)cc3)ccc2O[C@H]1CN(C)Cc1ccc2c(c1)OCO2	-1	0	8
C[C@H](CO)N1C[C@H](C)[C@H](CN(C)C)Oc2c(NC(=O)CCCCCC(=O)Nc3ccccc3N)cccc2C1=O	0	17	-56
C[C@H]1CN([C@@H](C)CO)C(=O)Cc2cc(NS(=O)(=O)c3ccc(F)cc3)ccc2O[C@@H]1CN(C)Cc1ccc(C(F)(F)F)cc1	nt	-17	61*
C[C@@H]1CN([C@@H](C)CO)C(=O)c2cccc(NC(=O)c3ccncc3)c2O[C@H]1CN(C)Cc1ccc(Cl)c(Cl)c1	0	3	78*
Cc1noc(C)c1NC(=O)N(C)C[C@H]1OCCCC[C@@H](C)Oc2ccc(NS(C)(=O)=O)cc2C(=O)N([C@H](C)CO)C[C@H]1C	-1	nt	nt
C[C@H](CO)N1C[C@H](C)[C@H](CN(C)S(=O)(=O)c2cccs2)Oc2ncc(C#Cc3ccc(F)cc3)cc2C1=O	nt	nt	65*
SMILES	A1 apoptosis 2	INS-1E rescue	T cruzi HTS
C[C@@H]1CN([C@@H](C)CO)C(=O)c2cc(NC(=O)Nc3ccc(C(F)(F)F)cc3)ccc2O[C@@H]1CN(C)Cc1ccc(Cl)c(Cl)c1	0	-46	75*
C[C@@H]1CN([C@@H](C)CO)C(=O)c2cc(NC(=O)Nc3cccc4ccccc34)ccc2O[C@H]1CN(C)S(=O)(=O)c1ccc(Cl)cc1	nt	-14	50
C[C@@H]1CN([C@@H](C)CO)C(=O)c2cccc(NS(=O)(=O)c3cn(C)cn3)c2O[C@H]1CN(C)CC1CCCCC1	nt	4	62*
C[C@@H]1CN([C@H](C)CO)C(=O)c2cc(NS(=O)(=O)c3ccc(Cl)cc3)ccc2O[C@H]1CN(C)Cc1ccc(C(F)(F)F)cc1	1	-32	47
C[C@@H]1CN([C@@H](C)CO)C(=O)Cc2cc(NC(=O)NC3CCCCC3)ccc2O[C@H]1CN(C)C(=O)Nc1cccc2ccccc12	-1	nt	nt
Cc1ccsc1/C=N/NC(=O)CCCCCCC(=O)NO	0	nt	nt
C[C@@H]1CCCCO[C@H](CN(C)C(=O)Nc2ccc3c(c2)OCO3)[C@H](C)CN([C@@H](C)CO)C(=O)c2cc(NC(=O)Cc3ccccc3)ccc2O1	0	nt	nt
Cc1ccc(S(=O)(=O)Nc2cccc3c2O[C@@H](CN(C)S(=O)(=O)c2ccc(F)cc2)[C@@H](C)CN([C@@H](C)CO)C3=O)cc1	nt	8	-3
C[C@@H]1CN([C@H](C)CO)C(=O)c2cccc(NC(=O)Nc3ccc(F)cc3)c2O[C@@H]1CN(C)Cc1ccc(Oc2ccccc2)cc1	0	-51	14
Cc1noc(C)c1S(=O)(=O)Nc1ccc2c(c1)C(=O)N([C@@H](C)CO)C[C@H](C)[C@@H](CN(C)Cc1ccc(Cl)c(Cl)c1)O2	1	-15	66*
COC(=O)CCCCCCC(=O)N/N=C/[C@H](O)[C@@H](O)[C@@H](O)[C@H](O)CO	0	9	-13
O=C(CCCCCCC(=O)Nc1ccccc1O)NN=C1CCCCCCC1	0	1	2
C=C(C)[C@@H]1CC=C(/C=N/NC(=O)c2ccc(C(=O)NO)cc2)CC1	nt	17	-6
C[C@@H]1CCCCO[C@H](CN(C)CC2CCCCC2)[C@@H](C)CN([C@H](C)CO)C(=O)c2cc(NC(=O)Nc3cccc4ccccc34)ccc2O1	nt	-33	64*
COc1ccc(S(=O)(=O)N(C)C[C@H]2Oc3ccc(NC(=O)C4CCCCC4)cc3CC(=O)N([C@H](C)CO)C[C@H]2C)cc1	1	0	-28
